From article PMC3288193 (Clinical Immunology (Orlando, Fla.), 2011)

Experiments:
[1] = tested on: purified Class II molecules (DRB1*0101, DRB1*0301, DRB1*0401, DRB1*0701, DRB1*1501); test: Competition-based class II HLA binding assay; parameters: species or system human; conditions: test peptide 100 μM; average of 5 DRB1 alleles; Fig. 2
Outline: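 Non-biotinylated test peptides (HPLC-purified ≥80%) at 100 μM competed against biotinylated standard peptide (0.1 μM) for purified class II molecules (50 nM), 24 h at 37°C. Complexes were captured on ELISA plates with pan anti-class II L243, then incubated with europium-streptavidin for 1 h at RT, developed 15–20 min, and read by TRF. Triplicates. Percent inhibition per allele was averaged across five alleles.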

[2] = tested on: LN cells of HLA-DR4 (DRB1*0401) transgenic mice; test: T cell proliferation of LN cells from peptide-immunized DR4 mice; format: in vivo, mouse; conditions: DR4 mice immunized with mixture of 2231-M1, -M2, -M3, 3 μg each in CFA; Fig. 5C
Outline: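 Mixed peptides (3 μg each in CFA) were injected subcutaneously via hind footpad and tail base. After two weeks, pooled draining inguinal/popliteal LN cells (0.5×10^6/well) were stimulated 48 h with ORG or MOD peptides (0, 1, 3, 10 μg/ml) in RPMI 1640 with 2% FBS and 0.5% hemophilic mouse serum. Cells were pulsed with 1 μCi [3H]-thymidine for 16–20 h and beta-counted. Results are background-subtracted ΔCPM, mean ± SEM of triplicates.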

[3] = tested on: LN cells of hemophilic FVIII KO E16 mice (H-2b); test: T cell proliferation of LN cells from peptide-immunized E16 mice; format: in vivo, mouse; conditions: LN cells stimulated with 2191 in presence of competitor ORG peptides over a range of concentrations, Appendix Fig. 1

Substance	effect of modification on average HLA binding versus ORG peptide [1]	de novo immunogenicity of MOD peptides (T cell proliferation) [2]	HLA binding, average across HLA alleles (rank among ORG peptides) [1]	effect of competitor ORG peptides on 2191-O-specific proliferation [3]
2231-M1: modified (MOD) version of 2231-O with F2234G mutation (QVDGQKTMKVTGVTTQGVKSL)	lower HLA binding	significantly lower		
2191-M1: modified (MOD) version of 2191-O with one substitution, F2196G (TASSYGTNMFATWSPSKARL)	only moderately reduced binding			
2191-O: original (ORG) human FVIII C2 domain epitope cluster peptide, amino acid positions 2191–2210 (TASSYFTNMFATWSPSKARL)			bound strongest	not affected by the presence of competitor ORG peptides
